Shown are actives, neighbours in structure and some others; about 7.6% of the full set was active somewhere.
D1 allo mod: D1 dopamine receptor (human) allosteric modulation. B-score at 10 µM. HEK293 D1, CRE-luciferase, dopamine EC30 potentiation; actives deviate in either direction. 58,000 compounds, 5.9% hits. P21728;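 active = luminescence count or its row- and column-corrected plate score outside the 99.7% band of the plate's sample wells, on either side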
Target sequence (P21728 whole entry, looked up): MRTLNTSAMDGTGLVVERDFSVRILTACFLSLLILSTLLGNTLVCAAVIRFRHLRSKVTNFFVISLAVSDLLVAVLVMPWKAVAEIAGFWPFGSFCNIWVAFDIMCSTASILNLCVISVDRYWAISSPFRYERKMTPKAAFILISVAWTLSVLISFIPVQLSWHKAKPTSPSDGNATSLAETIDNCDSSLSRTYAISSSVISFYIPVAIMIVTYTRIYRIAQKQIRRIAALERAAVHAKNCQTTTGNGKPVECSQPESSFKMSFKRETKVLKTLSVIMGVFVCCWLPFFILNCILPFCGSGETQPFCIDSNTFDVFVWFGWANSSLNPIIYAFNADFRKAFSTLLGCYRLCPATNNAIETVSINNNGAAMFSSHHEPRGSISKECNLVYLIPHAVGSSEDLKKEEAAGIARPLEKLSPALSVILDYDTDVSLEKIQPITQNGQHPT
HEK293 NFkB inh: lowers PMA/ionomycin-induced NF-kB signal in HEK293 cells; 62,000 compounds, 0.21% hits; HEK-293 NF-kB luciferase reporter, luminescence; inhibition, % at 3 µM;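 active = inhibition above the mean of all tested compounds plus 3 SD, cut at about 40% in these data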
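System – HEK-293 cells with stable firefly luciferase reporter driven by four HIV NF-kB elements · Doses – one dose, 3 µM · Schedule – 1 h compound pre-incubation, 16 h PMA/ionomycin at 37 °C · Technique – luminescence from luciferase substrate reagent · Measure – percent inhibition normalized per plate to DMSO and reference-inhibitor controls · Replicates – tested once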
M1 ag: agonists of M1 muscarinic receptor | CHO-M1 cells, Fluo-4 calcium fluorescence, agonist mode; active compounds read high | B-score at 10 µM | 64,000 compounds, 3% hits;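 active = fluorescence rise, raw or as B-score row- and column-corrected plate score, outside the 99.7% band of its plate's samples, either direction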
DAT uptake mod: changed human dopamine transporter uptake under cocaine IC80 | 110,000 compounds, 1.3% hits | LLC-PK1 hDAT cells, [14C]-dopamine uptake with cocaine IC80; actives deviate in either direction | B-score at 10 µM | AID 449768;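 active = Z score or B-score, a plate-position-corrected score, falls beyond the plate's 99.7% confidence bounds, in either direction; inactive = both scores lie inside the 99.7% bounds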
M1 antagonist: M1 muscarinic receptor (rat) antagonism; CHO-M1 cells, Fluo-4 calcium, ACh EC80 antagonist mode; active compounds read low; 64,000 compounds, 3.4% hits; P08482; AID 628; B-score at 10 µM;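 active = calcium fluorescence response, raw or row-and-column corrected B-score, differing from the plate sample mean either way at a set confidence level, mostly lower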
Jurkat viability: cytotoxicity toward Jurkat cells; Jurkat E6.1 viability, ATP luminescence, 48 h; inhibition, % at 4 µM; 56,000 compounds, 1.2% hits; AID 463;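 active = inhibition above the mean inhibition of all tested compounds plus 3 SD, cut at about 28% in these data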
Numbers stand for hits; n = inactive; x = no result given.

SMILES	D1 allo mod	HEK293 NFkB inh	M1 ag	DAT uptake mod	M1 antagonist	Jurkat viability
COc1cccc(NS(=O)(=O)c2cc(C)sc2C)c1	n	n	n	2.64	n	n
O=c1[nH]c2ccccc2n1Cc1ccc(Cl)cc1	x	x	x	n	x	x
O=C(NCc1ccco1)c1ccc2c(=O)n(Cc3ccco3)c(SCC(=O)N3CCCC3)nc2c1	n	n	n	2.2	n	x
CC1=NC(C(F)(F)F)(C(F)(F)F)C(C#N)=C(C)N1	n	n	n	-3.85	n	n
O=C(Nc1ccccc1Cl)N1CCN(c2ccc3nnc(-c4ccc(F)cc4)n3n2)CC1	n	n	n	x	n	n
COc1cccc(C(=O)Nc2ccc3nc(N4CCN(c5ncccn5)CC4)cc(C)c3c2)c1OC	n	n	n	-6.9	n	x
CCCn1nc2cc(C(=O)NCc3ccc(OC)cc3)ccc2c1OCC	x	x	x	2.31	x	x
O=C(O)C1CCCNC1 (stereo not drawn)	x	x	x	n	x	x
O=C(O)c1ccc2c(c1)ncn2C1CCCCC1	x	x	x	n	x	x
CCN(CC)C(=O)Oc1ccc2c(=O)c(-c3ccc(OC)cc3)c(C)oc2c1	n	n	n	3.22	n	n
O=C(NC1=NCCS1)c1ccc(OCC2CCCO2)cc1 (stereo not drawn)	-3.03	n	n	n	n	n
O=C(c1ccccc1CCc1ccccc1)N1CCOCC1	n	n	n	-6.8	n	n
OCCNc1cc(-n2nc(-c3ccccc3)cc2-c2ccccc2)ncn1	n	n	n	3.7	n	n
Clc1ccc2nc(N3CCCCC3)[nH]c2c1	-4.95	n	n	n	n	n
Cc1cccc(-n2ncc3c(N4CCCC4)ncnc32)c1	-7.3	n	n	n	n	n
CCOc1cccc(C2C(C(=O)c3ccc(C)o3)=C(O)C(=O)N2Cc2ccncc2)c1 (stereo not drawn)	n	n	n	n	n	n
N=c1c2c(n(Cc3cccc(Cl)c3)c3c1CCC3)CCCC2	x	x	x	-9.29	x	x
O=C(CSc1nc2ccsc2c(=O)n1Cc1ccccc1)NCc1ccco1	-2.2	n	n	n	n	x
Cn1cccc1Cc1nnc(SCC(=O)Nc2ccc(Cl)cc2)n1-c1ccc(F)cc1	n	n	n	2.76	n	n
O=C(Nc1nc(-c2cccs2)cs1)c1ccc(S(=O)(=O)N2CCCC2)cc1	n	n	n	n	n	n
O=C1CC(N2CCN(c3cccc(C(F)(F)F)c3)CC2)C(=O)N1c1ccccc1F (stereo not drawn)	n	n	n	3.2	n	n
C=CCOC(=O)C1=C[C@@H](c2ccc(Br)cc2)[C@H](CCCO)[C@@H](OCC)O1	x	x	x	n	x	x
O=C(c1cccs1)N1CCC(Cc2ccccc2)CC1	x	x	x	n	x	x
CC(=O)c1cc2c(cc1NS(=O)(=O)c1ccc3c(c1)OCCO3)OCO2	4.09	n	n	n	n	n
O=C1C2=C(SCCS2)C(=O)N1c1ccccc1	n	n	n	n	n	n
SMILES	D1 allo mod	HEK293 NFkB inh	M1 ag	DAT uptake mod	M1 antagonist	Jurkat viability
COc1cc(/C=N/NC(=O)CCc2c(C)n[nH]c2C)ccc1O	x	x	x	-9.44	x	x
COc1cc(C2Nc3ccc4ncccc4c3C3=C2C(=O)CCC3)cc(OC)c1O (stereo not drawn)	n	n	n	n	n	71.1
COC(=O)c1ccc(Cl)c(NS(=O)(=O)c2ccc3c(c2)OCCO3)c1	n	n	n	n	n	57.8
CCc1cc2c(=O)n(N)c(CCC(=O)O)nc2s1	n	n	n	n	n	n
CC(OC(=O)CCCc1nc2ccccc2s1)C(N)=O (stereo not drawn)	x	x	x	n	x	x
COc1ccc(Cl)cc1N(CC(=O)Nc1cccc(SC)c1)S(C)(=O)=O	x	x	x	n	x	x
CCCCCCCNC(=O)COc1ccc2c(c1)C(=O)CC(C)(C)O2	x	x	x	n	x	x
Cc1cc(C)n(C(=O)c2ccc(S(=O)(=O)N3CCOCC3)cc2)n1	x	x	x	n	x	x
COC(=O)c1ccccc1NC(=O)CSc1nc(O)cc(=O)n1C1CCCC1	n	n	44	n	n	n
Cn1c(=O)c2c(SCC(=O)N3CCCc4ccccc43)nc(CC(C)(C)C)nc2n(C)c1=O	n	n	n	x	n	n
COc1cccc(S(=O)(=O)NCc2ccc(C(=O)Nc3cccc(Cl)c3)cc2)c1	x	x	x	n	x	x
O=C(/C=C/c1ccccc1)NC(NC(=S)Nc1cccc(Cl)c1)C(Cl)(Cl)Cl (stereo not drawn)	x	x	x	-7.3	x	x
Cc1cnc(C(=O)Nc2cccc3cccnc23)cn1	n	n	n	x	n	84
CCCc1cc(C(=O)NCc2ccco2)no1	n	n	n	n	n	n
CCOCCCNC(=O)C1CC(=O)N(C2CCCC2)C1 (stereo not drawn)	n	n	n	n	n	n
Cc1c(C(=O)Nc2ccc(N3CCOCC3)cc2)oc2ccccc12	n	n	n	n	n	n
NC(=O)CSc1nnc(Cc2csc(Nc3ccc(F)cc3)n2)n1Cc1ccccc1	x	x	x	n	x	x
COc1ccc(OC)c(NC(=S)N2CCN(c3ccccn3)CC2)c1	x	x	x	-8.81	x	x
CCN(CC)C(=O)CSc1nnc(CCNC(=O)OC(C)(C)C)o1	n	n	n	n	n	n
CCOC(=O)NC(NC(=S)Nc1ccccc1[N+](=O)[O-])C(Cl)(Cl)Cl (stereo not drawn)	x	x	x	-3.53	x	x
CCOC(=O)/C=C1\NC(C)(C)Cc2cc(OC)c(OC)cc21	x	x	x	n	x	x
CCn1nccc1C(=O)Nc1ccc(Cl)cc1Cl	n	n	n	n	n	n
C/C(=N\OC(=O)Nc1ccc(Cl)cc1)c1ncc(C(F)(F)F)cc1N1CCOCC1	x	x	x	n	x	x
Cc1cccc(-c2nnc(SCC#N)n2-c2ccccc2)c1	n	n	n	n	n	n
COc1ccc(NC(=O)c2cc(-c3ccc(C)o3)nc3ccccc23)cc1OC	-4.7	n	n	n	n	n
SMILES	D1 allo mod	HEK293 NFkB inh	M1 ag	DAT uptake mod	M1 antagonist	Jurkat viability
COCCNC(=O)C(C)N(c1ccc(Oc2ccccc2)cc1)S(C)(=O)=O (stereo not drawn)	n	n	n	n	n	n
Cn1c(=O)c2c(nc(Oc3ccc4c(c3)OCO4)n2Cc2ccc(Br)cc2)n(C)c1=O	x	x	n	x	n	x
Oc1cccc2ccc(Nc3ccccn3)nc12	-4.06	n	n	n	n	72.4
Cn1nnnc1SCC(=O)Nc1ccc(Oc2ccc(Cl)cc2)cc1	x	n	n	n	n	50.9
CCOc1ccc(NC(=O)C2C3C=CC4(CN(C(C(=O)OC)C(C)C)C(=O)C24)O3)cc1 (stereo not drawn)	n	n	n	x	n	n
Cc1cccc(-n2ncc3c(NCc4cccnc4)ncnc32)c1	-5.1	n	n	n	n	n
O=S(=O)(Nc1nc2ccccc2s1)c1ccc(Br)s1	n	n	n	-3.88	n	n
COCCn1nnnc1C(c1cc2ccc(OC)cc2[nH]c1=O)N1CCN(C2CCCCC2)CC1 (stereo not drawn)	n	n	n	n	n	n
COC(=O)c1ccc(NC(=O)c2ccccc2SC)cc1	x	x	x	3.3	x	x
COC(=O)c1ccc2c(c1)N(Cc1cc(C)ccc1C)C(=O)c1ccccc1S2=O (stereo not drawn)	n	n	n	x	n	n
CCOC(=O)C1(N(CC)CC)Sc2cc(C)ccc2NC1=O (stereo not drawn)	n	n	n	x	n	36.0

Screening results deposited in PubChem BioAssay by several laboratories.
